Measurements reported in ChEMBL document CHEMBL1240480, “Design, synthesis and biological evaluation of L-dopa amide derivatives as potential prodrugs for the treatment of Parkinson's disease” (Eur J Med Chem, 2010).

What was measured:
Rattus norvegicus [1] = experiment: Antiparkinsonian activity in 6-hydroxydopamine lesioned Wistar rat assessed as number of rotation per 10 mins at 20.97 mg/kg, po; type: functional
Summary of the method: (§1)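 Rotometer assay in unilaterally 6-OHDA-lesioned male Wistar rats (apomorphine-confirmed, >6 turns/min). Benserazide 10 mg/kg was given, followed by compound at 63.4 µmol/kg ip or po in saline (n=4–8 per treatment). Rotations were recorded per 10 min for 240 min. Peak (maximum) rotations per 10 min were taken and expressed relative to L-dopa.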

Rattus norvegicus [2] = experiment: Antiparkinsonian activity in 6-hydroxydopamine lesioned Wistar rat assessed as duration of rotation per 10 mins at 20.97 mg/kg, po; type: functional
Summary of the method: (§2)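 The 6-OHDA-lesioned male Wistar rats were apomorphine-screened (>6 turns/min) and given benserazide 10 mg/kg, then a saline-vehicle dose of 63.4 µmol/kg ip or po (n=4–8). Rotations were counted per 10 min for 4 h. Duration of activity was the time turning >10 turns per 10 min, expressed as % of the L-dopa effect.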

Rattus norvegicus [3] = experiment: Antiparkinsonian activity in 6-hydroxydopamine lesioned Wistar rat assessed as area under curve measured as number of rotation per 10 mins at 20.97 mg/kg, po; type: functional
Summary of the method: (§3)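 Male Wistar rats were given desipramine (25 mg/kg ip) and then a unilateral 6-OHDA injection (8 µg free base) into the left medial forebrain bundle. Lesions were confirmed ≥2 weeks later by apomorphine (0.5 mg/kg sc), accepting rats with >6 turns/min. Rats (n=4–8) received benserazide 10 mg/kg and 30 min basal recording, then drug at 63.4 µmol/kg ip or po in saline. Contraversive rotations were counted per 10 min over 240 min. AUC was calculated and expressed as % of the L-dopa effect.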

Rattus norvegicus [4] = experiment: Antiparkinsonian activity in 6-hydroxydopamine lesioned Wistar rat assessed as number of rotation per 10 mins at 21.86 mg/kg, po; type: functional
Rattus norvegicus [5] = experiment: Antiparkinsonian activity in 6-hydroxydopamine lesioned Wistar rat assessed as area under curve measured as number of rotation per 10 mins at 21.86 mg/kg, po; type: functional; summary of the method: as §3
Rattus norvegicus [6] = experiment: Antiparkinsonian activity in 6-hydroxydopamine lesioned Wistar rat assessed as duration of rotation per 10 mins at 21.86 mg/kg, po; type: functional; summary of the method: as §2
Rattus norvegicus [7] = experiment: Antiparkinsonian activity in 6-hydroxydopamine lesioned Wistar rat assessed as area under curve measured as number of rotation per 10 mins at 22.75 mg/kg, po; type: functional; summary of the method: as §3
Rattus norvegicus [8] = experiment: Antiparkinsonian activity in 6-hydroxydopamine lesioned Wistar rat assessed as duration of rotation per 10 mins at 22.75 mg/kg, po; type: functional; summary of the method: as §2
Rattus norvegicus [9] = experiment: Antiparkinsonian activity in 6-hydroxydopamine lesioned Wistar rat assessed as number of rotation per 10 mins at 22.75 mg/kg, po; type: functional
Rattus norvegicus [10] = experiment: Antiparkinsonian activity in 6-hydroxydopamine lesioned Wistar rat assessed as duration of rotation per 10 mins at 21.81 mg/kg, po; type: functional; summary of the method: as §2
Rattus norvegicus [11] = experiment: Antiparkinsonian activity in 6-hydroxydopamine lesioned Wistar rat assessed as number of rotation per 10 mins at 21.81 mg/kg, po; type: functional
Rattus norvegicus [12] = experiment: Antiparkinsonian activity in 6-hydroxydopamine lesioned Wistar rat assessed as area under curve measured as number of rotation per 10 mins at 21.81 mg/kg, po; type: functional; summary of the method: as §3
Rattus norvegicus [13] = experiment: Antiparkinsonian activity in 6-hydroxydopamine lesioned Wistar rat assessed as number of rotation per 10 mins at 23.89 mg/kg, po; type: functional
Rattus norvegicus [14] = experiment: Antiparkinsonian activity in 6-hydroxydopamine lesioned Wistar rat assessed as duration of rotation per 10 mins at 23.89 mg/kg, po; type: functional; summary of the method: as §2
Rattus norvegicus [15] = experiment: Cmax in Wistar rat at 23.9 mg/kg, po assessed as L-dopa level; type: ADME, organism-based; parameters: dose 23.9 mg/kg, route oral; conditions: in vivo
Summary of the method: (§4)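 Naïve male Wistar rats (250–500 g), fasted overnight, dosed orally in 0.9% saline with benserazide (10 mg/kg) at dose equivalent to 12.5 mg/kg L-dopa. Heparinised tail-vein blood at various times; plasma extracted with 20% TFA in 10 mM metabisulphite with warfarin internal standard; L-dopa quantified by LC-MS/MS (positive ESI) against plasma standard curve 0.39–50 µM.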

Rattus norvegicus [16] = experiment: Antiparkinsonian activity in 6-hydroxydopamine lesioned Wistar rat assessed as area under curve measured as number of rotation per 10 mins at 23.89 mg/kg, po; type: functional; summary of the method: as §3
Rattus norvegicus [17] = experiment: AUC (0 to 4 hrs) in Wistar rat at 23.9 mg/kg, po assessed as L-dopa level; type: ADME, organism-based, Plasma; parameters: time < 4 hr, dose 23.9 mg/kg, route oral; conditions: in vivo
Summary of the method: (§5)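 Naïve male Wistar rats (250–500 g), fasted overnight, dosed with compound in 0.9% saline together with benserazide (10 mg/kg), at a dose molar-equivalent to 12.5 mg/kg L-dopa. Heparinised tail-vein blood was sampled at intervals and the plasma stored at −80 °C. L-dopa was extracted with 20% TFA/10 mM metabisulphite plus warfarin internal standard and quantified by LC-MS/MS (positive ESI) against plasma standard curves.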

Rattus norvegicus [18] = experiment: AUC (0 to 4 hrs) in Wistar rat at 25.4 mg/kg, po assessed as L-dopa level; type: ADME, organism-based, Plasma; parameters: time < 4 hr, dose 25.4 mg/kg, route oral; conditions: in vivo; summary of the method: as §5
Rattus norvegicus [19] = experiment: Apparent half life in Wistar rat at 25.4 mg/kg, po assessed as L-dopa level; type: ADME, organism-based; parameters: dose 25.4 mg/kg, route oral; conditions: in vivo; summary of the method: as §4
Rattus norvegicus [20] = experiment: Cmax in Wistar rat at 25.4 mg/kg, po assessed as L-dopa level; type: ADME, organism-based; parameters: dose 25.4 mg/kg, route oral; conditions: in vivo; summary of the method: as §4
Rattus norvegicus [21] = experiment: Antiparkinsonian activity in 6-hydroxydopamine lesioned Wistar rat assessed as duration of rotation per 10 mins at 12.5 mg/kg, po; type: functional; summary of the method: as §2
Rattus norvegicus [22] = experiment: Antiparkinsonian activity in 6-hydroxydopamine lesioned Wistar rat assessed as area under curve measured as number of rotation per 10 mins at 12.5 mg/kg, po; type: functional; summary of the method: as §3
Rattus norvegicus [23] = experiment: Antiparkinsonian activity in 6-hydroxydopamine lesioned Wistar rat assessed as number of rotation per 10 mins at 12.5 mg/kg, po; type: functional; summary of the method: as §1
Rattus norvegicus [24] = experiment: Antiparkinsonian activity in 6-hydroxydopamine lesioned Wistar rat assessed as area under curve measured as number of rotation per 10 mins at 12.5 mg/kg, ip; type: functional; conditions: route intraperitoneal; summary of the method: as §3
Rattus norvegicus [25] = experiment: Antiparkinsonian activity in 6-hydroxydopamine lesioned Wistar rat assessed as number of rotation per 10 mins at 12.5 mg/kg, ip; type: functional; conditions: route intraperitoneal; summary of the method: as §1
Rattus norvegicus [26] = experiment: Antiparkinsonian activity in 6-hydroxydopamine lesioned Wistar rat assessed as duration of rotation per 10 mins at 12.5 mg/kg, ip; type: functional; conditions: route intraperitoneal; summary of the method: as §2

SMILES: CNC(=O)[C@@H](N)Cc1ccc(OC(C)=O)c(OC(C)=O)c1.Cl
- Activity (Rattus norvegicus [1]): 1
- Time (Rattus norvegicus [2]): 0 min
- Activity (Rattus norvegicus [3]): 26

SMILES: CCNC(=O)[C@@H](N)Cc1ccc(OC(C)=O)c(OC(C)=O)c1.Cl
- Activity (Rattus norvegicus [4]): 6
- Activity (Rattus norvegicus [5]): 20
- Time (Rattus norvegicus [6]): 3 min

SMILES: CC(=O)Oc1ccc(C[C@H](N)C(=O)NC(C)C)cc1OC(C)=O.Cl
- Activity (Rattus norvegicus [7]): 26
- Time (Rattus norvegicus [8]): 0 min
- Activity (Rattus norvegicus [9]): 2

SMILES: CC(=O)Oc1ccc(C[C@H](N)C(=O)N(C)C)cc1OC(C)=O.Cl
- Time (Rattus norvegicus [10]): 0 min
- Activity (Rattus norvegicus [11]): 1
- Activity (Rattus norvegicus [12]): 26

SMILES: CCOC(=O)Oc1ccc(C[C@H](N)C(N)=O)cc1OC(=O)OCC.Cl
- Activity (Rattus norvegicus [13]): 90
- Time (Rattus norvegicus [14]): 153 min
- Cmax (Rattus norvegicus [15]): 690 ng/mL
- Activity (Rattus norvegicus [16]): 579
- AUC (Rattus norvegicus [17]): 95 µg·min/mL

SMILES: CC(C)CC(=O)Oc1ccc(C[C@H](N)C(N)=O)cc1OC(=O)CC(C)C.Cl
- AUC (Rattus norvegicus [18]): 98 µg·min/mL
- t1/2 (Rattus norvegicus [19]): 1.3 h
- Cmax (Rattus norvegicus [20]): 860 ng/mL

SMILES: N[C@@H](Cc1ccc(O)c(O)c1)C(=O)O [LEVODOPA]
- Time (Rattus norvegicus [21]): 119 min
- Activity (Rattus norvegicus [22]): 522
- Activity (Rattus norvegicus [23]): 71
- Activity (Rattus norvegicus [24]): 1021
- Activity (Rattus norvegicus [25]): 104
- Time (Rattus norvegicus [26]): 160 min
